Active and inactive are the calls of the source. The calls are words filed in the database; no cut-off is given here.
Legend:
[1] = tested on: HCT-116; experiment: Induction of ROS generation in human HCT116 cells at 5 uM after 3 hrs by flow cytometry (reference value: 8.06%); type: functional
[2] = tested on: UACC-903; experiment: Potency index, ratio IC50 of selecoxib-1-GSH to IC50 of compound for human UACC-903 cells after 48 and 72 hrs; type: functional
[3] = Antiproliferative activity against human SKOV3 cells assessed as reduction in cell viability after 48 hrs by MTT assay; type: functional, cell-based; conditions: SK-OV-3, 48 h
Procedure, shortened: (§1)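 3000 cells/well incubated in triplicate with serial concentrations of compound for 24, 48 or 72 h at 37 °C. MTT (5.0 mg/mL solution) added 3 h before the end. Formazan dissolved in DMSO, absorbance read at 570 and 630 nm. Viability normalised to vehicle control. IC50 from non-linear regression (variable slope), mean ± SD of triplicates.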

[4] = tested on: HCT-116; experiment: Induction of apoptosis in human HCT116 cells assessed as live cells at 2.5 uM after 24 hrs by 7-ADD and caspase 3/7 activity-based flow cytometry (reference value: 92.60%); type: functional
[5] = tested on: MEF; experiment: Cytotoxicity against mouse MEF at 1 to 10 uM after 48 hrs by MTT assay; type: cell-based
Procedure, shortened: (§2)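 Cells (HCT116, nHDF in serum-free fibroblast medium with growth kit, or MEFs) exposed to increasing compound concentrations for 48 h at 37 °C. Viability read by MTT: 3000 cells/well, triplicate, MTT 3 h before end, formazan in DMSO, absorbance 570/630 nm. Mean ± SD.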

[6] = tested on: HCT-116; experiment: Induction of apoptosis in human HCT116 cells assessed as late apoptotic cells at 2.5 uM after 24 hrs by 7-ADD and caspase 3/7 activity-based flow cytometry (reference value: 1.70%); type: functional
[7] = tested on: HCT-116; experiment: Induction of apoptosis in human HCT116 cells assessed as early apoptotic cells at 5 uM after 24 hrs by 7-ADD and caspase 3/7 activity-based flow cytometry (reference value: 2.45%); type: functional
[8] = tested on: RKO; experiment: Antiproliferative activity against human RKO cells assessed as reduction in cell viability after 72 hrs by MTT assay; type: functional, cell-based; procedure, shortened: as §1
[9] = tested on: MDA-MB-231; experiment: Antiproliferative activity against human MDA-MB-231 cells assessed as reduction in cell viability after 72 hrs by MTT assay; type: functional, cell-based; conditions: MDA-MB-231, 72 h; procedure, shortened: as §1
[10] = tested on: HCT-116; experiment: Induction of apoptosis in human HCT116 cells assessed as late apoptotic cells at 5 uM after 24 hrs by 7-ADD and caspase 3/7 activity-based flow cytometry (reference value: 1.70%); type: functional
[11] = tested on: HCT-116; experiment: Induction of apoptosis in human HCT116 cells assessed as early apoptotic cells at 10 uM after 24 hrs by 7-ADD and caspase 3/7 activity-based flow cytometry (reference value: 2.45%); type: functional
[12] = tested on: HCT-116; experiment: Induction of ROS generation in human HCT116 cells at 10 uM after 6 hrs by flow cytometry (reference value: 6%); type: functional
[13] = tested on: HCT-116; experiment: Induction of apoptosis in human HCT116 cells assessed as late apoptotic cells at 10 uM after 24 hrs by 7-ADD and caspase 3/7 activity-based flow cytometry (reference value: 1.70%); type: functional
[14] = tested on: HT-29; experiment: Antiproliferative activity against human HT-29 cells assessed as reduction in cell viability after 48 hrs by MTT assay; type: functional, cell-based; conditions: HT-29, 48 h; procedure, shortened: as §1
[15] = tested on: HCT-116; experiment: Induction of apoptosis in human HCT116 cells assessed as early apoptotic cells at 2.5 uM after 24 hrs by annexin V/7-ADD staining-based flow cytometry (reference value: 5.20%); type: functional
[16] = Antiproliferative activity against human DU145 cells assessed as reduction in cell viability after 72 hrs by MTT assay; type: functional, cell-based; conditions: DU-145, 72 h; procedure, shortened: as §1
[17] = tested on: NCI-H460; experiment: Antiproliferative activity against human NCI-H460 cells assessed as reduction in cell viability after 72 hrs by MTT assay; type: functional, cell-based; conditions: NCI-H460, 72 h; procedure, shortened: as §1
[18] = tested on: HCT-116; experiment: Effect on cell cycle in human HCT116 cells assessed as inhibition of cyclin E1 expression at 1 to 10 uM after 24 hrs by Western blot method; type: functional, cell-based
Procedure, shortened: (§3)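 CRC cells treated at indicated doses for 24 h. Whole-cell lysates made in RIPA buffer with protease and phosphatase inhibitors and cleared at 15,000 rpm for 10 min. Resolved on 4-12% gels, transferred to PVDF, probed for cell-cycle proteins, detected by ECL. Membranes stripped for sequential probing.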

[19] = Effect on cell cycle in human HCT116 cells assessed as upregulation of cyclin p21 expression after 24 hrs by Western blot method; type: functional, cell-based; conditions: HCT-116; procedure, shortened: as §3
[20] = tested on: HepG2; experiment: Antiproliferative activity against human HepG2 cells assessed as reduction in cell viability after 24 hrs by MTT assay; type: functional, cell-based; conditions: HepG2, 24 h; procedure, shortened: as §1
[21] = tested on: HCT-116; experiment: Induction of apoptosis in human HCT116 cells assessed as dead cells at 2.5 uM after 24 hrs by 7-ADD and caspase 3/7 activity-based flow cytometry (reference value: 3.25%); type: functional
[22] = Antiproliferative activity against human HCT116 cells assessed as reduction in cell viability after 72 hrs by MTT assay; type: functional, cell-based; conditions: HCT-116, 72 h; procedure, shortened: as §1
[23] = tested on: HCT-116; experiment: Induction of apoptosis in human HCT116 cells assessed as dead cells at 5 uM after 24 hrs by 7-ADD and caspase 3/7 activity-based flow cytometry (reference value: 3.25%); type: functional
[24] = Antiproliferative activity against human DU145 cells assessed as reduction in cell viability after 48 hrs by MTT assay; type: functional, cell-based; conditions: DU-145, 48 h; procedure, shortened: as §1
[25] = tested on: HCT-116; experiment: Induction of apoptosis in human HCT116 cells assessed as early apoptotic cells at 10 uM after 24 hrs by annexin V/7-ADD staining-based flow cytometry (reference value: 5.20%); type: functional
[26] = tested on: HCT-116; experiment: Induction of apoptosis in human HCT116 cells assessed as live cells at 10 uM after 24 hrs by annexin V/7-ADD staining-based flow cytometry (reference value: 90.05%); type: functional
[27] = Induction of cell death in human HCT116 cells at 15 uM after 24 hrs by ethidium bromide staining-based fluorescence microscopy; type: functional, HCT-116
Procedure, shortened: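 HCT116 cells treated 24 h with DMSO, 1 mM aspirin or 15 μM compound, then trypsinised. Cells were stained with calcein-AM (live, esterase activity) and ethidium homodimer-1 (dead, membrane loss). Cells were imaged by fluorescence microscopy with a 20X objective, and percent dead cells was counted. Values are mean ±SD.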

[28] = tested on: HepG2; experiment: Antiproliferative activity against human HepG2 cells assessed as reduction in cell viability after 48 hrs by MTT assay; type: functional, cell-based; conditions: HepG2, 48 h; procedure, shortened: as §1
[29] = tested on: HCT-116; experiment: Induction of apoptosis in human HCT116 cells assessed as dead cells at 2.5 uM after 24 hrs by annexin V/7-ADD staining-based flow cytometry (reference value: 3.10%); type: functional
[30] = Antiproliferative activity against human HCT116 cells assessed as reduction in cell viability after 24 hrs by MTT assay; type: functional, cell-based; conditions: HCT-116, 24 h; procedure, shortened: as §1
[31] = tested on: NHDF; experiment: Cytotoxicity against human NHDF at 1 to 10 uM after 48 hrs by MTT assay; type: cell-based; procedure, shortened: as §2
[32] = Antiproliferative activity against human PANC1 cells assessed as reduction in cell viability after 24 hrs by MTT assay; type: functional, cell-based; conditions: PANC-1, 24 h; procedure, shortened: as §1
[33] = tested on: HCT-116; experiment: Induction of apoptosis in human HCT116 cells assessed as late apoptotic cells at 10 uM after 24 hrs by annexin V/7-ADD staining-based flow cytometry (reference value: 1.65%); type: functional

CC(=O)Oc1ccccc1C(=O)NCC[Se]C#N
Activity [1]: 9.16%
Ratio IC50 [2]: >=5
IC50 [3]: 5.3 µM
Activity [4]: 60.4%
Activity [5]: Non-toxic
Activity [6]: 9.05%
Activity [7]: 44%
IC50 [8]: 2.9 µM
IC50 [9]: 6 µM
Activity [10]: 32.8%
Activity [11]: 37.65%
Activity [12]: 16.54%
Activity [13]: 46.85%
IC50 [14]: 2.1 µM
Activity [15]: 13.65%
IC50 [16]: 2.9 µM
IC50 [17]: 1.3 µM
inhibition [18]: Active
Activity [19]: Dose-dependent effect
IC50 [20]: 16 µM
Activity [21]: 2.1%
IC50 [22]: 2.1 µM
Activity [23]: 2.65%
IC50 [24]: 3.4 µM
Activity [25]: 32.4%
Activity [26]: 14.45%
Activity [27]: 51%
IC50 [28]: 5 µM
Activity [29]: 1.25%
IC50 [30]: 16.2 µM
Activity [31]: Non-toxic
IC50 [32]: 12.1 µM
Activity [33]: 51.55%

— ChEMBL document CHEMBL3792386, “Design, Synthesis, and Biological Evaluation of Novel Selenium (Se-NSAID) Molecules as Anticancer Agents” (J Med Chem, 2016)
